Data published in ChEMBL document CHEMBL1128433, “Novel 1,2-dithiins: synthesis, molecular modeling studies, and antifungal activity” (1995).
Converted amounts (≈) assume the structure as drawn.

Each compound was assayed on Aspergillus fumigatus (assay: Antifungal activity against aspergillus fumigatus). Conditions: not given.
Assay type: functional
Outline: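 A. fumigatus grown on SAB agar 3–4 d at 35 °C; conidia used as inoculum at final 1 × 10^3 cfu/mL. Broth microdilution in SAB broth, 2-fold serial dilutions of compound dissolved in ethanol or DMSO. Incubated 48 h at 35 °C. MIC read by eye as the lowest concentration with no visible growth. Amphotericin B reference.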
In the case of `OCC1=CC=C(COc2ccc(-n3ccnc3)cc2)SS1`, the MIC is reported as 100 mg/L (≈ 314 µM).
Compound `CC(C)C(=O)OCC1=CC=C(COC(=O)C(C)C)SS1` has an MIC of 6.3 mg/L (≈ 19.9 µM).
For `O=C(OCC1=CC=C(CO)SS1)C1CC1`, the MIC was 0.4 mg/L (≈ 1.64 µM).
`O=C(OCC1=CC=C(CO)SS1)c1ccccc1` was tested, and the MIC was 3.1 mg/L (≈ 11.1 µM).
Compound `OCC1=CC=C(COc2cccc(O)c2)SS1` has an MIC greater than 100 mg/L.
In the case of `COC(=O)c1cccc(OCC2=CC=C(CO)SS2)c1`, the MIC is reported as 25 mg/L (≈ 80.5 µM).
For `OCC1=CC=C(COc2ccccn2)SS1`, the MIC was 3.1 mg/L (≈ 12.2 µM).
With `O=C(NCC1=CC=C(CO)SS1)c1ccccc1O` the MIC was greater than 100 mg/L.
Compound `CCC(=O)OCC1=CC=C(COC(=O)CC)SS1` has an MIC of 3.1 mg/L (≈ 10.7 µM).
In the case of `CO/N=C/C1=CC=C(CO)SS1`, the MIC is reported as 6.3 mg/L (≈ 31 µM).
With `O=c1ccc(=O)n(CC2=CC=C(CO)SS2)[nH]1` the MIC was greater than 100 mg/L.
With `COC(=O)c1ccc(OCC2=CC=C(CO)SS2)cc1` the MIC was 12.5 mg/L (≈ 40.3 µM).
`O=C(NCC1=CC=C(CO)SS1)Nc1ccccc1O` was tested, and the MIC was greater than 100 mg/L.
With `CC(=O)OCC1=CC=C(COC(C)=O)SS1` the MIC was 0.63 mg/L (≈ 2.42 µM).
For `O=C(OCC1=CC=C(COC(=O)c2ccccc2O)SS1)c1ccccc1O`, the MIC was greater than 250 mg/L.
Compound `N#CC1=CC=C(CO)SS1` has an MIC of 1.6 mg/L (≈ 9.34 µM).
`CC(=O)NCC1=CC=C(CO)SS1` showed an MIC greater than 100 mg/L.
Compound `O=C(OCC1=CC=C(COC(=O)c2ccccc2)SS1)c1ccccc1` has an MIC greater than 100 mg/L.
Compound `CCOC(=O)/C=C/C1=CC=C(CO)SS1` has an MIC of 25 mg/L (≈ 102 µM).
For `OCC1=CC=C(COc2ccccc2F)SS1`, the MIC was 3.1 mg/L (≈ 11.5 µM).
Compound `OCC1=CC=C(COc2ccccc2)SS1` has an MIC of 25 mg/L (≈ 99.1 µM).
With `O=C(OCC1=CC=C(COC(=O)C2CC2)SS1)C1CC1` the MIC was 1.6 mg/L (≈ 5.12 µM).
With `CC(=O)OCC1=CC=C(CO)SS1` the MIC was 0.4 mg/L (≈ 1.83 µM).
In the case of `O=C(OCC1=CC=C(CO)SS1)c1ccccc1O`, the MIC is reported as 0.2 mg/L (≈ 0.675 µM).
`[N-]=[N+]=NCC1=CC=C(CO)SS1` was tested, and the MIC was 0.25 mg/L (≈ 1.24 µM).
In the case of `OCC1=CC=C(COc2ccccc2C(F)(F)F)SS1`, the MIC is reported as 50 mg/L (≈ 156 µM).
`O=C(Nc1ccccc1O)OCC1=CC=C(CO)SS1` showed an MIC of 50 mg/L (≈ 161 µM).
`COC(=O)/C=C/C1=CC=C(CO)SS1` gave an MIC of 6.3 mg/L (≈ 27.4 µM).

These compounds were tested on Pichia kudriavzevii (assay: Antifungal activity against candida krusei GK7831). Conditions: not given.
Assay type: functional
Outline: (§1)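 Candida grown 24 h at 35 °C on YM agar, then 6 h at 35 °C with rotation in GYB broth (2% glucose, 1% yeast extract). Final inoculum 2 × 10^3 cfu/mL. 96-well SAB broth microdilution, 2-fold series from ethanol or DMSO solutions. 24 h at 35 °C; MIC = lowest concentration without visible growth. Amphotericin B reference.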
For `O=C(OCC1=CC=C(CO)SS1)C1CC1`, the MIC was 1.25 mg/L (≈ 5.12 µM).
`CC(=O)OCC1=CC=C(CO)SS1` was tested, and the MIC was 1.25 mg/L (≈ 5.73 µM).

The compounds below were run on Trichophyton rubrum (assay: Antifungal activity against Trichophyton rubrum ATCC 18762). Conditions: not given.
Assay type: functional
Outline: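 T. rubrum grown on SAB agar 5–7 d at 25 °C; conidia as inoculum, final 1 × 10^4 cfu/mL. Compounds in ethanol or DMSO, 2-fold serial dilutions in SAB broth in 96-well plates. Incubated 7 d at 25 °C. MIC taken as the lowest concentration with no visible growth versus the growth-control wells. Amphotericin B was the reference.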
With `O=C(OCC1=CC=C(CO)SS1)C1CC1` the MIC was 0.31 mg/L (≈ 1.27 µM).
`CC(=O)OCC1=CC=C(CO)SS1` was tested, and the MIC was 0.31 mg/L (≈ 1.42 µM).

These compounds were tested on Candida tropicalis (assay: Antifungal activity against candida tropicalis 1525). Conditions: not given.
Assay type: functional
Outline: as §1
With `O=C(OCC1=CC=C(CO)SS1)C1CC1` the MIC was 1.25 mg/L (≈ 5.12 µM).
Work on `CC(=O)OCC1=CC=C(CO)SS1` yielded an MIC of 1.25 mg/L (≈ 5.73 µM).

What follows are compounds tested on Candida parapsilosis (assay: Antifungal activity against candida parapsilosis CP18). Conditions: Lodderomyces parapsilosis.
Assay type: functional
Outline: as §1
In the case of `O=C(OCC1=CC=C(CO)SS1)C1CC1`, the MIC is reported as 2.5 mg/L (≈ 10.2 µM).
`CC(=O)OCC1=CC=C(CO)SS1` gave an MIC of 1.25 mg/L (≈ 5.73 µM).

These compounds were tested on Cryptococcus neoformans (assay: Antifungal activity against cryptococcus neoformans). Conditions: not given.
Assay type: functional
Outline: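 C. neoformans grown on YM agar 48 h at 35 °C, then 6 h in GYB broth at 35 °C with rotation. Final inoculum 2 × 10^4 cfu/mL. SAB broth microdilution with 2-fold serial dilutions (compound in ethanol or DMSO). Incubated 48 h at 35 °C; MIC read visually as the lowest concentration with no growth. Amphotericin B reference.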
Compound `OCC1=CC=C(COc2ccc(-n3ccnc3)cc2)SS1` has an MIC of 100 mg/L (≈ 314 µM).
`CC(C)C(=O)OCC1=CC=C(COC(=O)C(C)C)SS1` showed an MIC of 12.5 mg/L (≈ 39.5 µM).
Compound `O=C(OCC1=CC=C(CO)SS1)C1CC1` has an MIC of 1.6 mg/L (≈ 6.55 µM).
Compound `O=C(OCC1=CC=C(CO)SS1)c1ccccc1` has an MIC of 3.1 mg/L (≈ 11.1 µM).
`OCC1=CC=C(COc2cccc(O)c2)SS1` gave an MIC of 100 mg/L (≈ 373 µM).
`COC(=O)c1cccc(OCC2=CC=C(CO)SS2)c1` gave an MIC of 6.3 mg/L (≈ 20.3 µM).
Work on `OCC1=CC=C(COc2ccccn2)SS1` yielded an MIC of 3.1 mg/L (≈ 12.2 µM).
Compound `O=C(NCC1=CC=C(CO)SS1)c1ccccc1O` has an MIC of 100 mg/L (≈ 339 µM).
Work on `CCC(=O)OCC1=CC=C(COC(=O)CC)SS1` yielded an MIC of 6.3 mg/L (≈ 21.8 µM).
In the case of `CO/N=C/C1=CC=C(CO)SS1`, the MIC is reported as 6.3 mg/L (≈ 31 µM).
In the case of `O=c1ccc(=O)n(CC2=CC=C(CO)SS2)[nH]1`, the MIC is reported as greater than 100 mg/L.
Compound `COC(=O)c1ccc(OCC2=CC=C(CO)SS2)cc1` has an MIC of 3.1 mg/L (≈ 9.99 µM).
`O=C(NCC1=CC=C(CO)SS1)Nc1ccccc1O` was tested, and the MIC was greater than 100 mg/L.
`CC(=O)OCC1=CC=C(COC(C)=O)SS1` was tested, and the MIC was 0.63 mg/L (≈ 2.42 µM).
`N#CC1=CC=C(CO)SS1` showed an MIC of 0.8 mg/L (≈ 4.67 µM).
With `CC(=O)NCC1=CC=C(CO)SS1` the MIC was 100 mg/L (≈ 460 µM).
Compound `O=C(OCC1=CC=C(COC(=O)c2ccccc2)SS1)c1ccccc1` has an MIC greater than 100 mg/L.
With `CCOC(=O)/C=C/C1=CC=C(CO)SS1` the MIC was 6.3 mg/L (≈ 25.8 µM).
Compound `OCC1=CC=C(COc2ccccc2F)SS1` has an MIC of 1.6 mg/L (≈ 5.92 µM).
Work on `OCC1=CC=C(COc2ccccc2)SS1` yielded an MIC of 12.5 mg/L (≈ 49.5 µM).
For `O=C(OCC1=CC=C(COC(=O)C2CC2)SS1)C1CC1`, the MIC was 3.1 mg/L (≈ 9.92 µM).
With `CC(=O)OCC1=CC=C(CO)SS1` the MIC was 0.2 mg/L (≈ 0.916 µM).
For `O=C(OCC1=CC=C(CO)SS1)c1ccccc1O`, the MIC was 0.2 mg/L (≈ 0.675 µM).
In the case of `[N-]=[N+]=NCC1=CC=C(CO)SS1`, the MIC is reported as 0.25 mg/L (≈ 1.24 µM).
`OCC1=CC=C(COc2ccccc2C(F)(F)F)SS1` gave an MIC of 6.3 mg/L (≈ 19.7 µM).
`O=C(Nc1ccccc1O)OCC1=CC=C(CO)SS1` gave an MIC of 50 mg/L (≈ 161 µM).
`COC(=O)/C=C/C1=CC=C(CO)SS1` gave an MIC of 6.3 mg/L (≈ 27.4 µM).

What follows are compounds tested on Candida albicans (assay: Antifungal activity against candida albicans). Conditions: not given.
Assay type: functional
Outline: as §1
Work on `OCC1=CC=C(COc2ccc(-n3ccnc3)cc2)SS1` yielded an MIC of 12.5 mg/L (≈ 39.3 µM).
For `CC(C)C(=O)OCC1=CC=C(COC(=O)C(C)C)SS1`, the MIC was greater than 100 mg/L.
With `O=C(OCC1=CC=C(CO)SS1)C1CC1` the MIC was 3.1 mg/L (≈ 12.7 µM).
With `O=C(OCC1=CC=C(CO)SS1)c1ccccc1` the MIC was 6.3 mg/L (≈ 22.5 µM).
Work on `OCC1=CC=C(COc2cccc(O)c2)SS1` yielded an MIC of 50 mg/L (≈ 186 µM).
In the case of `COC(=O)c1cccc(OCC2=CC=C(CO)SS2)c1`, the MIC is reported as 3.1 mg/L (≈ 9.99 µM).
In the case of `OCC1=CC=C(COc2ccccn2)SS1`, the MIC is reported as 3.1 mg/L (≈ 12.2 µM).
`O=C(NCC1=CC=C(CO)SS1)c1ccccc1O` gave an MIC greater than 100 mg/L.
With `CCC(=O)OCC1=CC=C(COC(=O)CC)SS1` the MIC was 12.5 mg/L (≈ 43.3 µM).
Work on `CO/N=C/C1=CC=C(CO)SS1` yielded an MIC of 6.3 mg/L (≈ 31 µM).
For `O=c1ccc(=O)n(CC2=CC=C(CO)SS2)[nH]1`, the MIC was greater than 100 mg/L.
Compound `COC(=O)c1ccc(OCC2=CC=C(CO)SS2)cc1` has an MIC of 3.1 mg/L (≈ 9.99 µM).
For `O=C(NCC1=CC=C(CO)SS1)Nc1ccccc1O`, the MIC was greater than 100 mg/L.
`CC(=O)OCC1=CC=C(COC(C)=O)SS1` was tested, and the MIC was 1.25 mg/L (≈ 4.8 µM).
For `O=C(OCC1=CC=C(COC(=O)c2ccccc2O)SS1)c1ccccc1O`, the MIC was greater than 250 mg/L.
Work on `N#CC1=CC=C(CO)SS1` yielded an MIC of 0.8 mg/L (≈ 4.67 µM).
Work on `CC(=O)NCC1=CC=C(CO)SS1` yielded an MIC greater than 100 mg/L.
In the case of `O=C(OCC1=CC=C(COC(=O)c2ccccc2)SS1)c1ccccc1`, the MIC is reported as greater than 100 mg/L.
`CCOC(=O)/C=C/C1=CC=C(CO)SS1` gave an MIC of 12.5 mg/L (≈ 51.2 µM).
With `OCC1=CC=C(COc2ccccc2F)SS1` the MIC was 3.1 mg/L (≈ 11.5 µM).
Work on `OCC1=CC=C(COc2ccccc2)SS1` yielded an MIC of 25 mg/L (≈ 99.1 µM).
For `O=C(OCC1=CC=C(COC(=O)C2CC2)SS1)C1CC1`, the MIC was 6.3 mg/L (≈ 20.2 µM).
Work on `CC(=O)OCC1=CC=C(CO)SS1` yielded an MIC of 3.1 mg/L (≈ 14.2 µM).
`O=C(OCC1=CC=C(CO)SS1)c1ccccc1O` gave an MIC of 0.2 mg/L (≈ 0.675 µM).
For `[N-]=[N+]=NCC1=CC=C(CO)SS1`, the MIC was 0.25 mg/L (≈ 1.24 µM).
Work on `OCC1=CC=C(COc2ccccc2C(F)(F)F)SS1` yielded an MIC of 25 mg/L (≈ 78 µM).
For `O=C(Nc1ccccc1O)OCC1=CC=C(CO)SS1`, the MIC was 100 mg/L (≈ 321 µM).
Work on `COC(=O)/C=C/C1=CC=C(CO)SS1` yielded an MIC of 6.3 mg/L (≈ 27.4 µM).
